Measurements taken from ChEMBL document CHEMBL1124026, “Nitrosoimidazoles: highly bactericidal analogues of 5-nitroimidazole drugs” (J Med Chem, 1988).
Values after ≈ are worked out from the molar mass of the structure shown.

Tests used:
[1] = Half-life measured on Escherichia coli SR58 in BHI medium; value ranges from 1-3; type: ADME, organism-based; conditions: Escherichia coli SR58 culture
[2] = Half-life measured on Bacteroides fragilis in BHIS medium; type: ADME, organism-based; conditions: Bacteroides fragilis culture
[3] = Half-life measured in 0.1 M KPO4 buffer at PH 7; type: ADME; conditions: 0.1 M potassium phosphate buffer
Procedure, shortened: (§1)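 Decay followed as loss of UV absorbance at each compound's absorbance maximum in 0.1 M potassium phosphate, pH 7.0, 0.05–1.0 mM compound. Decay first order; half-life taken as time to 50% absorbance loss, from linear regression, given as mean ± standard deviation.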

Escherichia coli [4] = assay: Minimum inhibitory concentration measured against Escherichia coli AB1885 strain (UvrB- Rec+); type: functional
Procedure, shortened: (§2)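 Compounds serially diluted 2-fold in BHIS medium containing 5% Me2SO. Each well inoculated with bacteria from a stationary-phase culture, suspension at 10^7 cfu/mL. Incubated anaerobically at 37 °C in Gaspak jars; growth read after 17 h.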

Clostridium perfringens = assay: Minimum inhibitory concentration measured against Clostridium perfringens strain; type: functional
Procedure, shortened: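 Twofold serial dilutions in BHIS medium with 5% Me2SO; each well inoculated with stationary-phase bacterial suspension (10^7 cfu/mL). Plates incubated anaerobically at 37 °C in Gaspak jars; growth scored after 17 h.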

Escherichia coli [5] = assay: Minimum inhibitory concentration measured against Escherichia coli EE128 strain (Uvr+ RecA-); type: functional; procedure, shortened: as §2
Bacteroides fragilis = assay: Minimum inhibitory concentration measured against Bacteroides fragilis strain; type: functional; procedure, shortened: as §2
Escherichia coli [6] = assay: Minimum inhibitory concentration measured against Escherichia coli AB1157 strain (Uvr+ Rec+); type: functional; procedure, shortened: as §2
Escherichia coli [7] = assay: Minimum inhibitory concentration measured against Escherichia coli EE349 strain (UvrB- Rec+); type: functional; procedure, shortened: as §2
Escherichia coli [8] = assay: Minimum inhibitory concentration measured against Escherichia coli SR58 strain (RecA- UvrB-); type: functional; procedure, shortened: as §2
[9] = Half-life measured in BHI spent medium; type: ADME
Procedure, shortened: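 Spent BHI medium prepared by removing E. coli by centrifugation and filtration after maximal logarithmic growth. Compound at 0.05–1.0 mM; UV absorbance at its maximum followed. First-order half-life (time to 50% absorbance loss) from linear regression, mean ± standard deviation.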

[10] = Half-life measured on Escherichia coli SR58 in BHI medium; value ranges from 3-4; type: ADME, organism-based; conditions: Escherichia coli SR58 culture
[11] = Half-life measured on Escherichia coli SR58 in BHI medium; value ranges from 4-6; type: ADME, organism-based; conditions: Escherichia coli SR58 culture
[12] = Half-life measured in 0.1 M KPO4 buffer atPH 7; type: ADME; conditions: 0.1 M potassium phosphate buffer, pH 7; procedure, shortened: as §1

With `O=Nc1[nH]cnc1-c1ccccc1` the half-life [1] was 1 min, the half-life [2] was < 2 min and the half-life [3] was 330 min.
In the case of `Cn1cnc(-c2ccccc2)c1[N+](=O)[O-]`, the MIC (Escherichia coli [4]) was > 500 µM, the MIC (Clostridium perfringens) was 15 µM (≈ 3.05 µg/mL) and the MIC (Escherichia coli [5]) was 30 µM (≈ 6.1 µg/mL). The MIC (Bacteroides fragilis) was < 2 µM, the MIC (Escherichia coli [6]) was > 500 µM and the MIC (Escherichia coli [7]) was 100 µM (≈ 20.3 µg/mL). For the same compound, the MIC (Escherichia coli [8]) was 8 µM (≈ 1.63 µg/mL).
In the case of `Cn1cnc(-c2ccccc2)c1N=O`, the half-life [9] was 40 min, the half-life [10] was 3 min and the half-life [2] was < 2 min. The half-life [3] was 540 min.
With `Cn1cnc(N=O)c1-c1ccccc1` the half-life [11] was 4 min, the half-life [9] was 160 min and the half-life [12] was > 600 min. The half-life [2] was < 2 min.
For `Cn1cnc([N+](=O)[O-])c1-c1ccccc1`, the MIC (Escherichia coli [4]) was > 500 µM, the MIC (Clostridium perfringens) was > 500 µM and the MIC (Escherichia coli [5]) was > 500 µM. For the same compound, the MIC (Bacteroides fragilis) was 500 µM (≈ 102 µg/mL), the MIC (Escherichia coli [6]) was > 500 µM and the MIC (Escherichia coli [7]) was ≥ 500 µM. For the same compound, the MIC (Escherichia coli [8]) was 500 µM (≈ 102 µg/mL).
For `O=[N+]([O-])c1[nH]cnc1-c1ccccc1`, the MIC (Escherichia coli [4]) was > 500 µM, the MIC (Clostridium perfringens) was 250 µM (≈ 47.3 µg/mL) and the MIC (Bacteroides fragilis) was 30 µM (≈ 5.68 µg/mL). For the same compound, the MIC (Escherichia coli [6]) was > 500 µM and the MIC (Escherichia coli [8]) was 130 µM (≈ 24.6 µg/mL).
For `Cc1ncc([N+](=O)[O-])n1CCO` [METRONIDAZOLE], the MIC (Escherichia coli [4]) was > 500 µM, the MIC (Clostridium perfringens) was 13 µM (≈ 2.23 µg/mL) and the MIC (Escherichia coli [5]) was 600 µM (≈ 103 µg/mL). The MIC (Bacteroides fragilis) was 6 µM (≈ 1.03 µg/mL), the MIC (Escherichia coli [6]) was > 500 µM and the MIC (Escherichia coli [7]) was > 600 µM. The MIC (Escherichia coli [8]) was 100 µM (≈ 17.1 µg/mL).
